Assay results reported in ChEMBL document CHEMBL5150073, “Photocaged DNA-Binding Photosensitizer Enables Photocontrol of Nuclear Entry for Dual-Targeted Photodynamic Therapy” (J Med Chem, 2022).
Activity calls are given as the source filed them. The calls are words filed in the database; no cut-off is given here.

What was measured:
[1] = Induction of ROS production in PBS at pH 7.4 at 1 uM irradiated with 480 nm 2.3 J/cm^2 light for 15 mins with 8 J/cm^2 UV irradiation for 5 mins by DCFH2-DA probe based analysis; assay type: functional; details: time 20.0 min
DNA = experiment: Induction of DNA (unknown origin) damage in PBS at pH 7.4 assessed as double strand breaks by measuring production of small DNA fragments at 10 uM irradiated with 480 nm 2.3 J/cm^2 light for 15 mins with 8 J/cm^2 UV irradiation for 5 mins by ethidium bromide staining based agarose gel electrophoresis; assay type: nucleic-acid assay; details: time 20.0 min
Summary of the method: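 Plasmid dsDNA (70 ng pCMV-PARP1-3xFlag-WT, 7146 bp) in PBS pH 7.4 with compound at 10 μM. Illumination: 480 nm for 15 min (2.3 J cm⁻²), then UV 365 nm lamp for 5 min (8.0 J cm⁻²). Samples denatured, run on 1% agarose gel with ethidium bromide. n = 2.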

MCF7 [2] = experiment: (§1) Photocytotoxicity against human MCF7 cells cultured as […] spheroids assessed as fold reduction in diameter of tumor spheroid size at 10 uM incubated for 1 hr followed by washout and irradiation with 480 nm 2.3 J/cm^2 light for 15 mins with 8 J/cm^2 UV irradiation for 5 mins and incubated overnight by cell viability imaging kit based assay; assay type: functional
Summary of the method: (§2)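 MCF7 spheroids (~300 μm) grown in ultralow-attachment plates. Compound added to medium at 10 μM final for 1 h, then illuminated: 480 nm (15 min, 2.3 J cm⁻²), 480 nm plus UV (5 min, 8.0 J cm⁻²), or UV only. After overnight incubation, stained with a live/dead imaging kit; dead-cell green mean intensity and spheroid diameter assessed.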

Calf thymus DNA [3] = experiment: Binding affinity to calf thymus DNA assessed as fold change in fluorescence quenching of 3-bromo-2-(4-carbamimidoylphenyl)-1H-indole-6-carboxamidine; assay type: nucleic-acid assay; details: Bos taurus
MCF7 [4] = experiment: Photocytotoxicity against human MCF7 cells assessed as reduction in cell viability incubated for 1 hr under dark condition followed by washout and measured after 24 hrs by MTT assay; assay type: functional
Summary of the method: (§3)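 Cells (MCF7, A549, HeLa) incubated 1 h with compound (BB probes 0–32 μM, Br-DAPI 0–64 μM) and washed once. Light arms: 480 nm (15 min, 2.3 J cm⁻²) with or without UV (5 min, 8.0 J cm⁻²), or UV only; dark controls unilluminated. Cells kept overnight in growth medium, then MTT read 24 h post-treatment. CC50 taken relative to untreated cells. n = 3.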

[5] = Photorelease activity in PBS at pH 7.4 assessed as wintergreen release at 50 uM in presence of CT-DNA illuminated with 3.1 J/cm^2 480 nm illumination for 20 mins by RP-HPLC analysis; assay type: functional
Summary of the method: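 Samples at 50 μM in PBS pH 7.4 were either kept 3 h at 37 °C in the dark or illuminated 20 min at 480 nm (450–495 nm filter, 3.1 J cm⁻²). Analysed by RP-HPLC on a C18 analytical column with absorbance at 345 nm; retention times recorded. n = 2 independent samples.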

[6] = Drug localization in mitochondria of human MCF7 cells assessed as increase in bright green fluorescence of wintergreen excitation at 2 uM incubated for 1 hr in dark by Mitotracker green dye based analysis; assay type: ADME; details: mcf7, 1 h
MCF7 [7] = experiment: Photocytotoxicity against human MCF7 cells assessed as cell death by measuring increase in green fluorescence incubated for 1 hr followed by washout and irradiated with 480 nm 2.3 J/cm^2 light for 15 mins with 48 J 780 nm 2P laser light for 30 seconds and further incubated for 2 hrs by cell viability imaging kit based assay; assay type: functional; details: dose 0-8 µM, DDE = dose-dependent effect
Summary of the method: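 MCF7 cells given compound at 4 μM. Illuminated with 480 nm light (15 min, 2.3 J cm⁻²) plus 780 nm two-photon laser (30 s, 48 J). Stained 2 h later with a live/dead imaging kit: green dead-cell stain (EGFP filter), blue total-cell stain (DAPI filter). n = 3.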

MCF7 [8] = experiment: Induction of DNA damage in human MCF7 cells assessed as double strand breaks by measuring pink foci formation in nucleus at 3 uM incubated for 2 hrs followed by irradiation with 480 nm 2.3 J/cm^2 light for 15 mins with 8 J/cm^2 UV irradiation for 5 mins by gammaH2A.X antibody/Alexa 488/DAPI staining based fluorescence analysis; assay type: functional, cell-based
Summary of the method: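 MCF7 cells treated with compound at 3 μM, then illuminated with 480 nm (15 min, 2.3 J cm⁻²) plus UV (5 min, 8.0 J cm⁻²), or with UV alone. Left 2 h, fixed, stained with Alexa 488-tagged γH2AX antibody and DAPI counterstain. Nuclear foci imaged.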

[9] = (§4) Stability of compound in human HeLa cells assessed as esterase-mediated 3-bromo-2-(4-carbamimidoylphenyl)-1H-indole-6-carboxamidine release by measuring cyan fluorescence at 2 uM incubated for 1 hr followed by compound washout and further incubated for 1 hr on heated microscopic stage by DAPI filter based fluorescence analysis; assay type: ADME, cell-based
Summary of the method: (§5)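 Cells incubated with compound (2 μM) for 1 h, washed once with PBS, then kept a further 1 h in the dark on a heated microscope stage. Nuclear cyan fluorescence imaged with the DAPI filter set at 0 h and 2 h time points.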

Calf thymus DNA [10] = experiment: Binding affinity to calf thymus DNA assessed as reduction in absorbance spectra at 20 uM by fluorescence based analysis; assay type: nucleic-acid assay; details: Bos taurus
[11] = as §4, with “MCF7” for “HeLa”; assay type: ADME, cell-based; details: mcf7, 1 h; summary of the method: as §5
MCF7 [12] = experiment: Photocytotoxicity against human MCF7 cells assessed as reduction in cell viability incubated for 1 hr followed by washout and irradiation with 480 nm 2.3 J/cm^2 light for 15 mins and measured after 24 hrs by MTT assay; assay type: functional; details: MCF7, light or radiation study; summary of the method: as §3
MCF7 [13] = experiment: Photorelease activity in human MCF7 cells assessed as wintergreen release by measuring bright green fluorescence in nucleus at 3 uM incubated for 1 hr followed by illumination with 1.6 J/cm^2 for 10 mins by EGFP filter based analysis; assay type: ADME, cell-based; details: mcf7, 1.167 h, time 70 min
Summary of the method: (§6)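 MCF7 cells given compound (3 μM) for 1 h, washed once with PBS, imaged. DAPI filter set (ex 350–405, em 415–470 nm) used for Br-DAPI cyan signal; EGFP filter set (ex 450–495, em 500–550 nm) used for WinterGreen green signal. Cells imaged dark, then after 480 nm illumination (10 min, 1.6 J cm⁻²).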

MCF7 [14] = experiment: Photocytotoxicity against human MCF7 cells cultured as 3D spheroids assessed as fold reduction in diameter of tumor spheroid size at 10 uM incubated for 1 hr followed by washout and irradiation with 480 nm 2.3 J/cm^2 light for 15 mins with 8 J/cm^2 UV irradiation for 5 mins and incubated overnight by cell viability imaging kit based assay
A549 = experiment: Selectivity index, ratio of CC50 for photocytotoxicity against human […] cells irradiated with 480 nm 2.3 J/cm^2 light to CC50 for photocytotoxicity against human A549 cells irradiated with 480 nm 2.3 J/cm^2 light and 8 J/cm^2 UV irradiation; assay type: functional; summary of the method: as §3
MCF7 [15] = experiment: Photorelease activity in human MCF7 cells assessed as 3-bromo-2-(4-carbamimidoylphenyl)-1H-indole-6-carboxamidine release by measuring bright cyan fluorescence in nucleus at 3 uM incubated for 1 hr followed by illumination with 1.6 J/cm^2 for 10 mins by DAPI filter based analysis; assay type: ADME, cell-based; details: mcf7, 1.167 h, time 70 min; summary of the method: as §6
MCF7 [16] = experiment: as §1, with “as” for “as fold reduction in diameter of”, “shrinkage” for “size”; assay type: functional; summary of the method: as §2

## CC1=CC(C)=[N+]2C1=C(COC(=O)/N=C(\N)c1ccc3c(Br)c(-c4ccc(C(=N)N)cc4)[nH]c3c1)c1c(C)cc(C)n1[B-]2(C)C
[1]
  Activity: Active
DNA
  Activity: Active
MCF7 [2]
  fold change (FC): 5
Calf thymus DNA [3]
  fold change (FC): 4
MCF7 [4]
  CC50: > 10 µM
[5]
  Drug metabolism: Metabolite not detected
[6]
  Drug uptake: Active
MCF7 [7]
  Activity: Dde
MCF7 [8]
  Activity: Active
[9]
  Stability: Stable
Calf thymus DNA [10]
  Activity: Active
[11]
  Stability: Stable
MCF7 [12]
  CC50: 4 µM
MCF7 [13]
  Drug metabolism: Metabolite_Notdetected
MCF7 [14]
  Activity: Active
A549
  Ratio: 17
MCF7 [15]
  Drug metabolism: Metabolite_Detected
MCF7 [16]
  Activity: Active
